According to ChEMBL document CHEMBL4350958, “Rational Design of Short Peptide Variants by Using Kunitzin-RE, an Amphibian-Derived Bioactivity Peptide, for Acquired Potent Broad-Spectrum Antimicrobial and Improved Therapeutic Potential of Commensalism Coinfection of Pathogens” (J Med Chem, 2019):
Activity calls are given as the source filed them. The calls are words filed in the database; no cut-off is given here.

Experiments:
Pseudomonas aeruginosa = experiment: Antibacterial activity against Pseudomonas aeruginosa ATCC 27853 at sub-MBC measured after 30 serial passages; assay type: functional, organism-based
Summary of the method: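 P. aeruginosa ATCC 27853 passaged every 24 h by 100-fold dilution in MHB containing sub-MBC drug, for 30 passages. MBC was tested on the cells from each passage. Control cells were passaged in drug-free MHB. Run independently in triplicate with three biological replicates.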

Staphylococcus aureus = experiment: Induction of morphological changes in Staphylococcus aureus ATCC 29213 assessed as cytoplasmic leakage at MBD measured after 1 hr by transmission electron microscopic analysis; assay type: functional, organism-based
Escherichia coli [1] = experiment: Induction of morphological changes in Escherichia coli ATCC 25922 assessed as cell content leakage at MBD measured after 1 hr by transmission electron microscopic analysis; assay type: functional, organism-based
Escherichia coli [2] = experiment: Antibacterial activity against Escherichia coli ATCC 25922 assessed as ratio of MIC95 in presence of NaCl to in absence of NaCl; assay type: functional

Substance | Activity (Pseudomonas aeruginosa) | Activity (Staphylococcus aureus) | Activity (Escherichia coli [1]) | Ratio (Escherichia coli [2])
H-AARIILRWRFR-NH2 | Active | Active | Active | –
H-AARRILRWIFR-NH2 | – | – | – | 16
